# Screening data (PubChem BioAssay)
# The list is not random: actives were taken first. Their share in the collection is about 2.3%.
# ATG4B inhibitor: inhibitors of human ATG4B cysteine protease | inhibition, % at 8.33 µM | Q9Y4P1 | actives 0.51% (n = 340,000) | ATG4B cleavage of LC3-PLA2, NBD-HPC fluorescence, 1 h | AID 504462; in the data active = inhibition above about 40%
# Target sequence (Q9Y4P1 whole entry, looked up): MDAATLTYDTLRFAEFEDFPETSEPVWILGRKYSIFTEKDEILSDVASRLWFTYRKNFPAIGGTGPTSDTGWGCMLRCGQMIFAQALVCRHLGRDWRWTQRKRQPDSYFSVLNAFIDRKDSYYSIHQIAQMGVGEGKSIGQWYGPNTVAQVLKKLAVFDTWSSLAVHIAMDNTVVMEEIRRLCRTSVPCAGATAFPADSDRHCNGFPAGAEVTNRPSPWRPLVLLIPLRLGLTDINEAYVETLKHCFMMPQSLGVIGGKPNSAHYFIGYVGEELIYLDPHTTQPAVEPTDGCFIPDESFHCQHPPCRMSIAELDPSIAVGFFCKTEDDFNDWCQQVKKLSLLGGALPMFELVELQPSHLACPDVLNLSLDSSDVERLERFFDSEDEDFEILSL
# MT1-MMP act inh: inhibitors of human MT1-MMP activation; GFP/RFP ratio change, % at 20 µM; P50281; actives 0.061% (n = 360,000); HT1080 RFP-PRO-GFP cells, GFP/RFP ratio fluorescence, overnight; percent of plate control window, DMSO zero;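 active = GFP/RFP ratio change of at least 30% with cell ATP level not reduced by more than half and red fluorescence within 50% of control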
#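 Assay system: HT1080 RFP-PRO-GFP cells. Benchmarks: DMSO vehicle wells and RFP-L50D-GFP reporter cell wells. Times: overnight cell settling, then overnight compound exposure, 37 °C, 5% CO2. Compound: 20 µM single dose, 1% DMSO. Read-out basis: GFP/RFP fluorescence ratio.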
# SKN-1 inh: inhibitors of C. elegans SKN-1. C. elegans VP596 Pgst-4::GFP/RFP ratio, acrylamide-induced, 24 h. actives 0.49% (n = 360,000). inhibition, % at 21.8 µM;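 active = interference check ratio from 0.5 to 1.5 plus GFP to RFP signal ratio inhibition reaching or exceeding a fixed threshold, cut at about 30% in these data, passing the limit was not always enough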
# MPTP inh: inhibitors of mitochondrial permeability transition pore | isolated mouse mitochondria, Ca2+ swelling absorbance, 30 min | inhibition, % at 10 µM | actives 1.4% (n = 360,000) | AID 602449;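 active = inhibition of 50% or more, scaled per plate between neutral and stimulator controls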
# Hits are given with their value; . = inactive; / = no result given.
SMILES,ATG4B inhibitor,MT1-MMP act inh,SKN-1 inh,MPTP inh
Cc1ccc(C)c(Nc2nc3c(S(=O)(=O)c4ccccc4)nnn3c3ccccc23)c1,.,.,.,.
COCCCNC(=O)c1ccc2c3c(onc13)-c1ccccc1C2=O,.,.,62,.
O=C(CSc1nc2ccccc2o1)c1ccc2c(c1)OCCO2,.,.,37,.
COC(=O)c1sccc1NC(=O)c1cc(-c2ccc(C)cc2)nc2ccccc12,.,.,.,.
Cn1ncc(C#N)c1/N=C/N1CCCC1,.,.,42,.
CCCn1c(SCC(=O)c2ccc3c(c2)OCCO3)n[nH]c1=O,.,.,43,.
C#CCOCCOCCOCCNc1nc(N2CCN(C(=O)CCCCCCCCCCNC(=O)[C@H](CO)n3cc(CCCSC)nn3)CC2)nc(N2CCN(C(=O)CCCCCCCCCCNC(=O)[C@H](CCCN=C(N)N)n3cc(C[C@@H](C)CC)nn3)CC2)n1,72,.,.,.
COc1ccc([N+](=O)[O-])cc1NC(=S)NC(C)=O,.,.,.,.
COC(=O)C1=C(C)N=c2s/c(=C/c3ccoc3)c(=O)n2C1c1ccccc1 (stereo not drawn),.,.,.,.
Cc1ccc2nc(NC3=NC4(CCCC4)C4=C(CCCC4=O)N3)oc2c1,/,.,.,.
O=C(O)CCCNC(=O)c1ccccn1,.,.,.,.
O=c1c2ccccc2oc2ccc(-c3ccc4[nH]ccc4c3)cc12,.,.,62,.
Cc1cc(C)n(-c2ccc(Cl)c(Cl)c2)n1,.,.,.,.
CCCCc1cc(=O)oc2cc(O)cc(O)c12,.,.,.,.
Clc1ccc(-c2nc(-c3cnccn3)no2)cc1,.,.,46,.
S=C(Nc1ccccc1)Nc1ccc(OCc2ccccc2)cc1,.,.,.,.
O=C(c1nc[nH]c1C(=O)N1CCc2ccccc2C1)N1CCc2ccccc2C1,.,.,38,.
CC(C)(C)C(=O)NC1(C(F)(F)F)NC(=O)N(c2ccc(F)cc2)C1=O (stereo not drawn),.,.,.,.
N/C(=N\OC(=O)c1ccco1)c1ccc(Br)cc1,.,.,50,.
[O-]C1=N/[N+](=C/c2ccccc2Cl)CC1,.,.,35,.
O=C(Nc1ccccc1N1CCOCC1)c1ccc(Cl)c(S(=O)(=O)N2CCCC2)c1,.,.,.,.
Brc1ccc(-c2cn3cccnc3n2)cc1,.,.,48,.
CSc1nsc(SCc2ccc(F)cc2)n1,.,.,60,.
CCCC1(C(=O)OCC)NC(c2ccc(N(C)C)cc2)C2C(=O)N(c3ccccc3)C(=O)C21 (stereo not drawn),.,.,38,.
O=C(/C=C/Nc1ccc(Br)cc1F)c1ccccc1,.,.,50,.
SMILES,ATG4B inhibitor,MT1-MMP act inh,SKN-1 inh,MPTP inh
COc1ccc(CNC(=O)Nc2cccc(Cl)c2)cc1,.,.,.,.
COC(=O)c1cn[nH]c1NC(=S)Nc1ccccc1C,.,.,.,.
Cc1nonc1OC(C)CNc1ccc([N+](=O)[O-])cc1 (stereo not drawn),.,.,36,.
CN(C)S(=O)(=O)NC(c1ccccc1)c1ccccc1,.,.,36,.
Clc1ccc(-c2ccnc(-n3cccc3)n2)s1,.,.,43,.
COc1ccc(OC)c(NC(=O)C2CC(/C=C/c3ccccc3)=NO2)c1 (stereo not drawn),.,.,.,.
COc1ccccc1N1CCN(CCC(=O)Nc2ccc3c(c2)OCO3)CC1,.,.,48,.
COc1ccc2c(c1)c(C(O)CN1CCN(Cc3ccc4c(c3)OCO4)CC1)c(C)n2C (stereo not drawn),.,.,44,.
Cc1cccn2c(=O)c(/C=C(\C#N)C(=O)NCc3ccco3)c(N3CCCCCC3)nc12,.,.,.,.
COc1ccc(-c2cc3c(c4c2ccn4C)C2CCC3C2)cc1OC (stereo not drawn),/,.,.,.
Cc1ccsc1C(=O)OCC(=O)NCc1cccs1,/,.,.,.
COc1ccc(-c2csc(C(C)(O)c3ccc(F)c(F)c3)n2)cn1 (stereo not drawn),/,.,.,.
Cc1c(C2(O)CCCCC2)[nH]c2cc(C(F)(F)F)ccc12,.,.,.,.
CC(=O)NCCNc1ccc([N+](=O)[O-])cn1,.,.,.,.
